# Laboratory results from ChEMBL document CHEMBL1165965, “Synthesis and structure-activity relationships of 1,2,3,4-tetrahydropyrido[2,3-b]pyrazines as potent and selective inhibitors of the anaplastic lymphoma kinase” (Bioorg Med Chem, 2010).
# Molecular target: ALK tyrosine kinase receptor (Homo sapiens, UniProt Q9UM73)
# Assay: Inhibition of ALK by time-resolved fluorescence assay
# Method in brief: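 Baculovirus-expressed ALK (30 ng/ml) on plates coated with GST–PLC-gamma substrate in TBS. Reaction ran 15 min at 37 °C. Europium-labeled anti-phosphotyrosine antibody was added for 1 h at 37 °C, then enhancement solution for 30 min, and TRF was read. IC50 came from a variable-slope sigmoidal fit of % inhibition vs log concentration.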
# Chain of ALK tyrosine kinase receptor (Q9UM73 whole entry): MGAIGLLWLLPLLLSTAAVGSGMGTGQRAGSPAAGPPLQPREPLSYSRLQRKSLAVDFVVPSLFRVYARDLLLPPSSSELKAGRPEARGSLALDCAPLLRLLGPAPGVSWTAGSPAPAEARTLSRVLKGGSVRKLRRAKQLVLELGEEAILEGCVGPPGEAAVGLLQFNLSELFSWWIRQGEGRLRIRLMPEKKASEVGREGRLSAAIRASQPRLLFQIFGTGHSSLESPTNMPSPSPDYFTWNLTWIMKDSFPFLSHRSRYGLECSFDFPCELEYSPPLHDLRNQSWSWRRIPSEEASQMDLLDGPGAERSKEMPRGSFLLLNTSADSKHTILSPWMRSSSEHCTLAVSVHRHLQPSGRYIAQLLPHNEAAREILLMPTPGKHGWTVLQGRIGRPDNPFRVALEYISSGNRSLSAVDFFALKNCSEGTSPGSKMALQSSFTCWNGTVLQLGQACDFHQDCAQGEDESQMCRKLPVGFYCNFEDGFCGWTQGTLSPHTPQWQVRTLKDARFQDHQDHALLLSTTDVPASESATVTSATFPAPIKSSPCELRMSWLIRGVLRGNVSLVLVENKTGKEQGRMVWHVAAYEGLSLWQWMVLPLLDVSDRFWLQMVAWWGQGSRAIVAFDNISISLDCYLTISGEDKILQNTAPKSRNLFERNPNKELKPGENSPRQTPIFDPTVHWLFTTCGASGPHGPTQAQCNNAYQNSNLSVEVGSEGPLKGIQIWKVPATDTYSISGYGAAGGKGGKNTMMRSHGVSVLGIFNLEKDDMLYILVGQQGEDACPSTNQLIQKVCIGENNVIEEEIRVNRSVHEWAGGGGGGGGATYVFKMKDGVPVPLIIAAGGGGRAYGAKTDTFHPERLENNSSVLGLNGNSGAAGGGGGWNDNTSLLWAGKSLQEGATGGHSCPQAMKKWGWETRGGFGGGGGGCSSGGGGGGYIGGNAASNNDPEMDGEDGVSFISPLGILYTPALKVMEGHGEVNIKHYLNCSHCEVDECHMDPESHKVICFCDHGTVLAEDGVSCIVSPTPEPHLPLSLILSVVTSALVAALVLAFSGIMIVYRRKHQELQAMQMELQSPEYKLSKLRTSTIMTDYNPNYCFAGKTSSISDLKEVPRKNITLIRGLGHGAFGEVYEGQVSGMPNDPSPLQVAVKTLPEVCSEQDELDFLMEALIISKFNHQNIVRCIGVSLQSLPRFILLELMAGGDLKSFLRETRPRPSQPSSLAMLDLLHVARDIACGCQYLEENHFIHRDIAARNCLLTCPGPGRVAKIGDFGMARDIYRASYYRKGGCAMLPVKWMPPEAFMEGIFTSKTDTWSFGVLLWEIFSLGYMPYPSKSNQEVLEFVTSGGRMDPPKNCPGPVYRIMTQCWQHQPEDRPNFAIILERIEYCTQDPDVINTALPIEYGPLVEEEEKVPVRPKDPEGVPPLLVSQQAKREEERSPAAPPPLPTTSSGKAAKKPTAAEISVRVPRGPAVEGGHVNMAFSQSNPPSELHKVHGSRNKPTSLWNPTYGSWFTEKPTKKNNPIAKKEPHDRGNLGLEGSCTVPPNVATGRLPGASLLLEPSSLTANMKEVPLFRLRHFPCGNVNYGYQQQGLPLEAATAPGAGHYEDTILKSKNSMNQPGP
row,Compound,IC50 [µM]
1,O=C(c1ccc(-c2cnc3c(c2)N(Cc2ccccc2)CCN3)cc1)N1CCC[C@H]1CN1CCCC1,0.256
2,CN1CCN(c2ccc(-c3cnc4c(c3)N(Cc3cc(Cl)ccc3Cl)CCN4C)cn2)CC1,> 3
3,O=C(c1ccc(-c2cnc3c(c2)N(Cc2cc(F)ccc2F)CCN3)cc1)N1CCC[C@H]1CN1CCCC1,0.015
4,CN1CCN(c2ccc(-c3cnc4c(c3)C(Cc3cc(F)ccc3F)CCN4)cn2)CC1 (stereo not drawn),1.54
5,O=C1CNc2ncc(-c3ccc(C(=O)N4CCC[C@H]4CN4CCCC4)cc3)cc2N1Cc1cc(F)ccc1F,0.145
6,O=C1CNc2ncc(-c3ccc(C(=O)N4CCC[C@H]4CN4CCCC4)cc3)cc2N1Cc1ccccc1,> 10
7,CN1CCN(c2ccc(-c3cnc4c(c3)N(Cc3c(Cl)cccc3C(F)(F)F)CCN4)cn2)CC1,0.506
8,O=C(c1ccc(-c2cnc3c(c2)N(Cc2c(Cl)cccc2Cl)CCN3)cc1)N1CCC[C@H]1CN1CCCC1,0.027
9,CN1CCN(c2ccc(-c3cnc4c(c3)C(Oc3c(F)ccc(F)c3Cl)CCN4)cn2)CC1 (stereo not drawn),> 10
10,CN1CCN(c2ccc(-c3cnc4c(c3)N(S(=O)(=O)c3cc(F)ccc3F)CCN4)cn2)CC1,0.465
11,O=C1CNc2ncc(-c3ccc(C(=O)N4CCC[C@H]4CN4CCCC4)cc3)cc2N1Cc1c(Cl)cccc1Cl,0.278
12,CCOC(=O)c1ccc(-c2cnc3c(c2)N(Cc2cc(Cl)ccc2C(F)(F)F)CCN3)cc1,> 3
13,CN1CCN(c2ccc(-c3cnc4c(c3)N(C(=O)Cc3cc(F)ccc3F)CCN4)cn2)CC1,> 10
